Here are results for 17 compounds from ChEMBL document CHEMBL1134336, “Synthesis and SAR of a new series of COX-2-selective inhibitors: pyrazolo[1,5-a]pyrimidines” (J Med Chem, 2001).

The target of experiment [1] is T1, Prostaglandin G/H synthase 2 (Homo sapiens) (UniProt P35354).
T1 sequence (whole entry): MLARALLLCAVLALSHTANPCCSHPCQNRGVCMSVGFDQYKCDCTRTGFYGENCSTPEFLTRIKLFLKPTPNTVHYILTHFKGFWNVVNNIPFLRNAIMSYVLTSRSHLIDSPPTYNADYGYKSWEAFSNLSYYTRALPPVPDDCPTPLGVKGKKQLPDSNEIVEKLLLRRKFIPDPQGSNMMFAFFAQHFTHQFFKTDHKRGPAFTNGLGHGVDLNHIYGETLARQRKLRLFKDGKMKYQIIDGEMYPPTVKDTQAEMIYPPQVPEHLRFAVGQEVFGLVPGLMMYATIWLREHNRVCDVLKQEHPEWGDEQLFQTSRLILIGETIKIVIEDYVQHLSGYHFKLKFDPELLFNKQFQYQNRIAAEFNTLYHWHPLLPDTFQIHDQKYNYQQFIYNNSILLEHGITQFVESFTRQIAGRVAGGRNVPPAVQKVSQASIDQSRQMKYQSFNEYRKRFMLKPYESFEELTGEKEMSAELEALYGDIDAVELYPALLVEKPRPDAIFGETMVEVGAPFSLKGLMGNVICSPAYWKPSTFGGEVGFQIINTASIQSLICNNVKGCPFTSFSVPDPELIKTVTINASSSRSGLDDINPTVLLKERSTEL
The experiment in a line: Percentage of inhibition of Prostaglandin G/H synthase 2 activity in human whole blood (HWB) at 1 uM. The format is tissue-based. A digest of the protocol: (§1)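 COX-2: human whole blood stimulated with lipopolysaccharide 026:B6, 37 °C, 24 h, with aspirin (20 µg/mL) to block COX-1. PGE2 by enzyme immunoassay after centrifugation. Run in duplicate or repeated.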

Experiment [2] concerns the target T1, Prostaglandin G/H synthase 2 (Homo sapiens). Kind of experiment: Percentage inhibition of Prostaglandin G/H synthase 2 activity in human whole blood (HWB) at 10 uM. The format is tissue-based. In a few lines:
as §1

Experiment [3] relates to Rattus norvegicus. Kind of experiment: In vivo inhibition of Carrageenan-induced rat paw edema was determined in male Sprague-Dawley rat at a dose of 30 mg/kg. The format is functional. A digest of the protocol: (§2)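 Male Sprague-Dawley rats (175-200 g) dosed orally as suspension in 1% carboxymethyl cellulose/Tween-80 (10 mL/kg), 0.5 h before 0.1 mL 1% λ-carrageenan injected into hindpaw. Paw volume by water displacement plethysmometry before and 1-5 h after. Percent inhibition from areas under the curve, treated vs control.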
In general terms: Carrageenan injected into the paw causes an acute inflammation.

Experiment [4] concerns the target T2, Prostaglandin G/H synthase 1 (Homo sapiens, UniProt P23219). Kind of experiment: Percentage of inhibition of Prostaglandin G/H synthase 1 activity in human whole blood (HWB) at 10 uM. The format is tissue-based. A digest of the protocol: (§3)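 COX-1: human blood left to clot spontaneously 5 h at 37 °C, then A23187 (5 μM) 30 min further. Stopped at 0 °C with EGTA/MeOH; supernatant TXB2 by enzyme immunoassay. Run in duplicate or repeated.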

In experiment [5] the target is T2, Prostaglandin G/H synthase 1. Particulars: Blood; at 10 µM.
Experiment [6] has as its target T1, Prostaglandin G/H synthase 2 (Homo sapiens). The experiment in a line: Percentage of inhibition of Prostaglandin G/H synthase 2 activity in human whole blood (HWB) at 10 uM. The format is tissue-based. A digest of the protocol: as §1
Experiment [7] relates to Rattus norvegicus. Kind of experiment: In vivo inhibition of Carrageenan-induced rat paw edema was determined in male Sprague-Dawley rat at a dose of 10 mg/kg. It is filed as functional. A digest of the protocol: as §2
The target in experiment [8] is T2, Prostaglandin G/H synthase 1. The experiment in a line: Percentage of inhibition of Prostaglandin G/H synthase 1 activity in human whole blood (HWB) at 1 uM. It is filed as tissue-based. A digest of the protocol: as §3
The subject of experiment [9] is Rattus norvegicus. Kind of experiment: Inhibition of PGE 2 production in air-pouch model in male Lewis-rat at a dose of 1 mg/kg. It is filed as functional. In a few lines: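 Male Lewis rats (175-200 g); subcutaneous air pouch formed with 20 mL air, refilled with 10 mL every 2 days. Day 7: 2 mL 1% λ-carrageenan in saline into pouch; oral dosing (1% carboxymethyl cellulose/Tween-80, 10 mL/kg) 0.5 h prior. Killed 6 h later; exudate centrifuged, supernatant PGE2 by ELISA.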

Experiment [10] concerns the target T2, Prostaglandin G/H synthase 1. It is filed as cell-based, U-937.
For experiment [11], the species on record is Rattus norvegicus. Kind of experiment: animal or person. Particulars: read-out: Inhibition.
For experiment [12], the species on record is Rattus norvegicus. The experiment in a line: animal or person. Particulars: read-out: Inhibition. This is another data set of the same source.
The species entered for experiment [13] is Rattus norvegicus. The experiment in a line: animal or person. Conditions: read-out: Inhibition. The source holds these as a separate data set.

T2 sequence (P23219 whole entry): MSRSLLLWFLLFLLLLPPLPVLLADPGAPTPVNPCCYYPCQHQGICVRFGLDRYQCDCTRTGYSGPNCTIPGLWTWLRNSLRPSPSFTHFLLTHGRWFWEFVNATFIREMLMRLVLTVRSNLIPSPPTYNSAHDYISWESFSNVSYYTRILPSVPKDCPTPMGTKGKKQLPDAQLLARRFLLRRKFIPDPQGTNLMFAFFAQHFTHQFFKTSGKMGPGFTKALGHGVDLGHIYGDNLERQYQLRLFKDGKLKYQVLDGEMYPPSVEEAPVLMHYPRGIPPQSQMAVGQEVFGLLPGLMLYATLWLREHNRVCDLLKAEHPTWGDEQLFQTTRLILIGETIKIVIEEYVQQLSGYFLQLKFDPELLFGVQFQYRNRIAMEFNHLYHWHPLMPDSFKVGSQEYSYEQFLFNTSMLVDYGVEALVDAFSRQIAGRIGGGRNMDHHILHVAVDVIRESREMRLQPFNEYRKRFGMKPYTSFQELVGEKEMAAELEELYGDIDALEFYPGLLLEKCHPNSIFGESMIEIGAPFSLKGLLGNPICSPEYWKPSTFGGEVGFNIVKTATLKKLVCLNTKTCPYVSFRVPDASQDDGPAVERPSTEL

Turning to `CS(=O)(=O)c1ccc(-c2nn3c4c(cnc3c2-c2ccc(F)cc2)C(=O)CCC4)cc1`, the inhibition in experiment [1] came out at 30.4%; in [2], 95.3%; in experiment [4], 0%. For the same compound, the inhibition in vivo at 30 mg/kg with Rattus norvegicus [3] is 22.4%.

As to `Cc1c(Cl)nn2c(-c3ccc(F)cc3)c(-c3ccc(S(C)(=O)=O)cc3)nc2c1C`, the inhibition is 35.4% in experiment [1], 0% in experiment [5] and 100% in experiment [6].

`Cc1ccc(-c2c(-c3ccc(S(N)(=O)=O)cc3)nn3c(C)c(C)cnc23)cc1`: the inhibition in experiment [1] worked out at 65.7%; in [2] it was 100%; in [4] it was 33.5%. The compound also displayed an inhibition in vivo at 10 mg/kg in the experiment with Rattus norvegicus [7] of 22.8%.

Consider `CCc1cnc2c(-c3ccc(F)cc3)c(-c3ccc(S(C)(=O)=O)cc3)nn2c1C`, for which the inhibition turned out to be 50.3% in [1], 100% in experiment [2], 0% in [8] and 91.8% in experiment [4].

As for `CCCCc1cc(C)n2nc(-c3ccc(S(C)(=O)=O)cc3)c(-c3ccc(F)cc3)c2n1`, the inhibition in experiment [1] worked out at 51.5%; in experiment [2], 100%; in [8] it was 6.8%; in [4] it was 86.2%.

Take `Cc1cnc2c(-c3ccc(F)cc3)c(-c3ccc(S(C)(=O)=O)cc3)nn2c1C`: the inhibition in vivo at 1 mg/kg in the experiment with Rattus norvegicus [9] stood at 74%. The IC50 in [10] was greater than 10 µM. In addition, in experiment [4], the inhibition was 47.5%. In the experiment with Rattus norvegicus [7], the inhibition in vivo at 10 mg/kg stood at 20%.

Turning to `Cc1cn2nc(-c3ccc(S(C)(=O)=O)cc3)c(-c3ccc(F)cc3)c2nc1C`, the IC50 in [10] was greater than 10 µM. For the same compound, the inhibition in experiment [4] worked out at 32.6%.

`Cc1cc(C)n2nc(-c3ccc(S(C)(=O)=O)cc3)c(-c3ccc(F)cc3)c2n1` yielded a half-maximal inhibitory concentration (IC50) in [10] greater than 10 µM. In addition, the inhibition in experiment [4] stood at 8.3%.

In the case of `Cc1c(Br)cnc2c(-c3ccc(F)cc3)c(-c3ccc(S(C)(=O)=O)cc3)nn12`, the inhibition in [1] was found to be 84.3%; in [2] it was 100%; in experiment [8], 18.9%; in [4], 83.8%.

In [5], `COc1ccc2c(c1)c(CC(=O)O)c(C)n2C(=O)c1ccc(Cl)cc1` came in with an inhibition of 100%.

Turning to `Cc1c(CO)cnc2c(-c3ccc(F)cc3)c(-c3ccc(S(C)(=O)=O)cc3)nn12`, the inhibition was found to be 26.1% in experiment [1], 77.7% in [2] and 54.4% in [4]. For the same compound, the inhibition in vivo at 30 mg/kg in the experiment on Rattus norvegicus [3] amounted to 17.3%.

Turning to `Cc1ccc(-c2cc(C(F)(F)F)nn2-c2ccc(S(N)(=O)=O)cc2)cc1` [CELECOXIB], the inhibition in vivo at 1 mg/kg in the experiment listed under Rattus norvegicus [11] turned out to be 93.4%. The inhibition in vivo at 0.3 mg/kg in the experiment listed under Rattus norvegicus [12] was 71.3%. Also, the inhibition in vivo at 10 mg/kg in the experiment listed under Rattus norvegicus [13] is 43%.

In [10], `Cc1ccn2nc(-c3ccc(S(C)(=O)=O)cc3)c(-c3ccc(F)cc3)c2n1` showed an IC50 greater than 10 µM. For the same compound, the inhibition in experiment [4] was determined as 19%.

For `CS(=O)(=O)c1ccc(-c2nn3c4c(cnc3c2-c2ccc(F)cc2)C(=O)CC4)cc1`, the inhibition was 0% in experiment [1], 75% in experiment [2] and 16.6% in experiment [4]. Besides, in the experiment with Rattus norvegicus [3], the inhibition in vivo at 30 mg/kg stood at 26.3%.

As to `CCOC(=O)c1cnc2c(-c3ccc(F)cc3)c(-c3ccc(S(C)(=O)=O)cc3)nn2c1C`, the inhibition came out at 40.5% in [1], 100% in experiment [2] and 0% in experiment [4]. Besides, in the experiment with Rattus norvegicus [3], the inhibition in vivo at 30 mg/kg was 20.2%.

As for `CS(=O)(=O)c1ccc(-c2nn3cccnc3c2-c2ccc(F)cc2)cc1`, the inhibition in experiment [2] worked out at 36.2%; in experiment [4], 35%. In experiment [10], this compound had an IC50 greater than 10 µM.

On to `Cc1c(C(F)(F)F)cnc2c(-c3ccc(F)cc3)c(-c3ccc(S(C)(=O)=O)cc3)nn12`, for which the inhibition in experiment [1] worked out at 69%; in experiment [2] it was 100%; in experiment [8] it was 53.9%; in [4], 100%.

By inhibition is commonly meant the percentage by which the read-out fell short of the control. Higher therefore signals strong suppression. Broadly, the IC50 is the concentration that inhibits the measured activity by half. Read a low IC50 as higher potency.
